# Results as given in publication PMC5600458 (Biochemistry and Biophysics Reports, 2016).
# Tests used:
# trypsin [1] = target: T1, trypsin (Bos taurus, UniProt P00760); format: biochemical; conditions: pH 7.2
# T1 sequence (P00760 24-246): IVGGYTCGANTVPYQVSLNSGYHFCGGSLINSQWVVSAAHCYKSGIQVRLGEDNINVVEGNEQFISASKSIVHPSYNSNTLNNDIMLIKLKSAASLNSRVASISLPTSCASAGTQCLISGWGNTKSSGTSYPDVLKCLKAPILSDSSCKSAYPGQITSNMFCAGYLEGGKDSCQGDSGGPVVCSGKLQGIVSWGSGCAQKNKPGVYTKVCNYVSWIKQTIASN
# In short: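 Trypsin (78% active by p-nitrophenyl p-guanidobenzoate titration) hydrolysing α-N-benzoyl-L-arginine-p-nitroanilide at 25 °C, [S0] ≪ KM, in 0.1 M buffers (potassium phosphate at pH 7.2; sodium acetate at pH 5.0). At pH 7.2: 88.0 μM substrate, 0.17 μM trypsin, 3.3% DMSO. Inhibitor was added last. Initial rates were taken within 0.5–1 min and fitted to d[P]/dt = vo·Ki/([I]+Ki), ≥3 determinations. Effective molarity = KHK(obs)/KH1.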
# [2] = Hydration constants by quantitative 13C NMR; format: physicochemical; conditions: pH 3.0, 13C NMR
# [3] = 13C NMR of stability / Schiff base formation by the free glyoxal inhibitor; format: physicochemical
# trypsin [4] = target: T1, trypsin; assay: 13C NMR of trypsin catalysed breakdown of bound glyoxal inhibitor; format: biochemical; conditions: pH 7.2, in the presence of trypsin
smiles,measurement,setting,value
NC(N)=NCCC[C@H](NC(=O)OCc1ccccc1)C(=O)O [Z-Arg-COOH],Tighter binding than Z-Lys-COOH,trypsin [1],~ 2 fold
NCCCC[C@H](NC(=O)OCc1ccccc1)C(=O)[13CH]=O [Z-Lys-CO^13CHO],"KH1obs, glyoxal aldehyde carbon",[2],97±7
same,Stability of NMR signals,"[3]; pH 3.0, 64 h at 25 °C",no change in the intensity of the NMR signals
same,t1/2 of decrease of inhibitor signals on storage,"[3]; pH 3, storage ~1 year",1850 ± 228 h
same,Half life of Schiff base formation,"[3]; pH 7.2, 25 °C",11.2 h
same,1st order rate constant of Schiff base formation,"[3]; pH 7.2, 25 °C, 20 mM potassium phosphate buffer",0.062 ± 0.016 h⁻¹
same,Half life of Schiff base formation,[3]; pH 10.4,0.15 h
same,1st order rate constant of Schiff base formation,"[3]; pH 10.4, 20 mM sodium bicarbonate buffer",4.7 ± 0.7 h⁻¹
same,t1/2 of conversion of trypsin-bound inhibitor to α-hydroxycarboxylic acid,trypsin [4],2.9 h
NCCCC[C@H](NC(=O)OCc1ccccc1)[13C](=O)C=O [Z-Lys-^13COCHO],Half life of Schiff base formation allowing for pH 7.0 instead of 7.2,[3]; corrected to pH 7.2,14.5 h
same,Half life of Schiff base formation,[3]; pH 7.0,23.0 h
same,1st order rate constant of Schiff base formation,"[3]; pH 7.0, 25 °C, 20 mM potassium phosphate buffer",0.030±0.004 h^−^1
